Experimental data taken from ChEMBL document CHEMBL3758148, “4-Phenylpyridin-2-one Derivatives: A Novel Class of Positive Allosteric Modulator of the M1 Muscarinic Acetylcholine Receptor” (J Med Chem, 2016).
Activity calls are given as the source filed them. The calls are words filed in the database; no cut-off is given here.

Key:
[1] = biological target: T1, Muscarinic acetylcholine receptor M1 (Homo sapiens) (UniProt P11229); assay: Allosteric agonist activity at human muscarinic M1 receptor expressed in CHO Flp-In cells assessed as intrinsic activity measured as IP1 accumulation after 1 hr by HTRF method; assay type: functional, cell-based
T1 sequence (whole entry): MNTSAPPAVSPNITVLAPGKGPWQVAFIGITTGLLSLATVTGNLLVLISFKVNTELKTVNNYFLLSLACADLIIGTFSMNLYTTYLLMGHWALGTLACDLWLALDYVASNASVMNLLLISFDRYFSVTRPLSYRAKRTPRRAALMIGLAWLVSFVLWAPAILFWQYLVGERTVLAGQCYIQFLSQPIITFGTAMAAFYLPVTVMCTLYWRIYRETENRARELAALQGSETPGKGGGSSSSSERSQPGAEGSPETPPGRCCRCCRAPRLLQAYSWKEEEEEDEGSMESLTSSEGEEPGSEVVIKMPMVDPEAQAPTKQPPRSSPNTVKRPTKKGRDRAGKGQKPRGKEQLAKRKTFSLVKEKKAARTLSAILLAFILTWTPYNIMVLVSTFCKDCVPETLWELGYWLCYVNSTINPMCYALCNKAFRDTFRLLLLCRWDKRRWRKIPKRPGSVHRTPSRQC
Outline: (§1)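 Suspended Flp-In CHO cells stably expressing hM1, stimulated at 10⁶ cells/ml in HEPES buffer with 50 mM LiCl, pH 7.4, using increasing ACh with or without increasing modulator, 1 h at 37 °C, 5% CO2. IP1 read by HTRF (665/590 nm ratio). Curves fitted globally to the operational model of allosterism, with KB fixed from binding. Mean ± SEM, ≥3 experiments in duplicate.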

[2] = biological target: T1, Muscarinic acetylcholine receptor M1 (Homo sapiens); assay: Positive allosteric modulation of human muscarinic M1 receptor expressed in CHO Flp-In cells assessed as functional cooperativity with acetylcholine measured as IP1 accumulation after 1 hr by HTRF method; assay type: cell-based; outline: as §1
[3] = biological target: T2, Muscarinic acetylcholine receptor M2 (Homo sapiens) (UniProt P08172); assay: Displacement of [3H]NMS from human muscarinic M2 receptor expressed in CHO Flp-In cells up to 10 uM after 1 hr by microbeta liquid scintillation counting-based radioligand binding assay; assay type: cell-based
T2 sequence (whole entry): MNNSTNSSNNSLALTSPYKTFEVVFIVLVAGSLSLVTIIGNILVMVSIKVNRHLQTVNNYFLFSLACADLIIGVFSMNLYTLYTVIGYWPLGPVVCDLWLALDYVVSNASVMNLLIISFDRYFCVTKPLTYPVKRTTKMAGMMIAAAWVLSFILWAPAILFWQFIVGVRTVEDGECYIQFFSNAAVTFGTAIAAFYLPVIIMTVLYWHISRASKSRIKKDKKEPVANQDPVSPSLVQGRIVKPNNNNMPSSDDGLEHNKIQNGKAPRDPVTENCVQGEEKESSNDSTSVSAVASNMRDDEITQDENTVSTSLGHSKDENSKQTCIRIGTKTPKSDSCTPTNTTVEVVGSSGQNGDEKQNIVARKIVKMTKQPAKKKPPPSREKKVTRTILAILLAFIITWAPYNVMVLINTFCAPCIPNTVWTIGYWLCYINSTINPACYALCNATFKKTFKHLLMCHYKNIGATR
Outline: (§2)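 Whole Flp-In CHO cells expressing hM2, hM3, hM4 or hM5 were incubated with [3H]NMS, ACh and modulator up to 10 μM in HEPES-buffered saline pH 7.4, 1 h at 37 °C. Bound radioactivity was counted by scintillation after two ice-cold saline washes.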

[4] = biological target: T3, Muscarinic acetylcholine receptor M4 (Homo sapiens) (UniProt P08173); assay: Displacement of [3H]NMS from human muscarinic M4 receptor expressed in CHO Flp-In cells up to 10 uM after 1 hr by microbeta liquid scintillation counting-based radioligand binding assay; assay type: cell-based; outline: as §2
T3 sequence (whole entry): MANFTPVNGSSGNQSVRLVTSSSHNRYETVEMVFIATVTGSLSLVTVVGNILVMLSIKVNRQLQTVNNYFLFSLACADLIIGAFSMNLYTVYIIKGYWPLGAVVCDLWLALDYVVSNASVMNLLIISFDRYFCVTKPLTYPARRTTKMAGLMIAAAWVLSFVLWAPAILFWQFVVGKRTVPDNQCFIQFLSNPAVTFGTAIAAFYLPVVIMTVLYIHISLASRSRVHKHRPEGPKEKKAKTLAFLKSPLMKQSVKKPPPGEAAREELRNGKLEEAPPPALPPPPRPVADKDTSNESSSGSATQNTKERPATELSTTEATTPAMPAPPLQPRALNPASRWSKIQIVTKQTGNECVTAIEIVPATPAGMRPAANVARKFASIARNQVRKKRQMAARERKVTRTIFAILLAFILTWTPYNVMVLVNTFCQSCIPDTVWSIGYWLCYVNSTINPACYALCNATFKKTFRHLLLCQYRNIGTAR

[5] = biological target: T4, Muscarinic acetylcholine receptor M5 (Homo sapiens) (UniProt P08912); assay: Displacement of [3H]NMS from human muscarinic M5 receptor expressed in CHO Flp-In cells up to 10 uM after 1 hr by microbeta liquid scintillation counting-based radioligand binding assay; assay type: cell-based; outline: as §2
T4 sequence (whole entry): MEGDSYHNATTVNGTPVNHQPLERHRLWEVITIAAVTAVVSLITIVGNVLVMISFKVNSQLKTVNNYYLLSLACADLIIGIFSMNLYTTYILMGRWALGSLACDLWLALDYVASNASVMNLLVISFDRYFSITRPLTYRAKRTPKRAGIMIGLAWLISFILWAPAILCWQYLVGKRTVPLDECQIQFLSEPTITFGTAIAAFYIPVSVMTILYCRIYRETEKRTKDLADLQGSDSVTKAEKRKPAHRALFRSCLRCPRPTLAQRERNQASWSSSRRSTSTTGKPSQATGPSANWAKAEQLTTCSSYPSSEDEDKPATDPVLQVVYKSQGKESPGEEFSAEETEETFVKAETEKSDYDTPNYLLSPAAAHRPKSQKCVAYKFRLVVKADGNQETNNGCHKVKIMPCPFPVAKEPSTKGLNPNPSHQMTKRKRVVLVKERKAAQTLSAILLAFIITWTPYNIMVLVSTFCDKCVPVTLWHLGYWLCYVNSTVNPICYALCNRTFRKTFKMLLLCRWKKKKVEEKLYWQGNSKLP

[6] = biological target: Muscarinic acetylcholine receptor M3 (Homo sapiens) (UniProt P20309); assay: Displacement of [3H]NMS from human muscarinic M3 receptor expressed in CHO Flp-In cells up to 10 uM after 1 hr by microbeta liquid scintillation counting-based radioligand binding assay; assay type: cell-based; outline: as §2
Sequence of Muscarinic acetylcholine receptor M3 (Homo sapiens) (P20309 whole entry, looked up): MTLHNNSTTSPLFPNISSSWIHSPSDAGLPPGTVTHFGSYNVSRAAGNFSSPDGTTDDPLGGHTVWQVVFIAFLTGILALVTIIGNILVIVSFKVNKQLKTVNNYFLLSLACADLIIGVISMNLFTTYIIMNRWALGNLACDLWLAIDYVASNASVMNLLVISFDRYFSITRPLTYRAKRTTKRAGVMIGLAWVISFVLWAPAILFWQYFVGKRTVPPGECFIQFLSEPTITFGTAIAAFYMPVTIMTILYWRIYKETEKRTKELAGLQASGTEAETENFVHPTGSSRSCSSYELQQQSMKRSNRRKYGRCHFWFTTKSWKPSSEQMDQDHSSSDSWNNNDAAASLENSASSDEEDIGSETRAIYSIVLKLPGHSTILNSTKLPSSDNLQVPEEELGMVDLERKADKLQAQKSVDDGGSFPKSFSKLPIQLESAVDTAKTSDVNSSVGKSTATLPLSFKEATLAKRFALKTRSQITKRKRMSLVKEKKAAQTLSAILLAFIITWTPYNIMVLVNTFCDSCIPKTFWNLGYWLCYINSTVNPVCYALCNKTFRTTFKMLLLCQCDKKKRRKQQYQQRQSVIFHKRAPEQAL

[7] = biological target: T1, Muscarinic acetylcholine receptor M1 (Homo sapiens); assay: Positive allosteric modulation of human muscarinic M1 receptor expressed in CHO Flp-In cells assessed as functional cooperativity with acetylcholine measured as IP1 accumulation upto 30 uM after 1 hr by HTRF method; assay type: cell-based; outline: as §1
[8] = biological target: T1, Muscarinic acetylcholine receptor M1 (Homo sapiens); assay: Displacement of [3H]NMS from human muscarinic M1 receptor expressed in CHO Flp-In cells after 1 hr by microbeta liquid scintillation counting-based radioligand binding assay; assay type: cell-based
Outline: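 Intact adherent Flp-In CHO cells expressing hM1 (10⁴ cells/well), incubated with 0.2 nM [3H]NMS, varying ACh and modulator in HEPES-buffered saline pH 7.4 for 1 h at 37 °C. Washed with ice-cold 0.9% NaCl, then scintillation counted. Fitted to an allosteric ternary complex model with [3H]NMS KA 0.2 nM. Mean ± SEM, ≥3 experiments in duplicate.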

Row | SMILES | Intrinsic activity [1] | log(IA) [1] | log(activity) [2] | Activity [3] | Activity [4] | Activity [5] | Activity [6] | Activity [7] | Kb [8] | pKb [8]
1 | COc1ccc(Cn2cc(C(=O)O)c(=O)c3ccccc32)cc1 | 0.22 | -0.6 | 1.84 | inactive | inactive | inactive | inactive | – | – | –
2 | COc1ccccc1COc1ccccc1-c1ccn([C@H]2CCCC[C@@H]2O)c(=O)c1 (racemic) | – | – | – | – | – | – | – | inactive | 30 µM | 4.53
3 | Cn1cc(-c2ccc(COc3ccccc3-c3ccn([C@H]4CCCC[C@@H]4O)c(=O)c3)cc2)cn1 (racemic) | 0.21 | -0.68 | 2.3 | inactive | inactive | inactive | inactive | – | 43 µM | 4.37
4 | N#Cc1ccccc1COc1ccccc1-c1ccn([C@H]2CCCC[C@@H]2O)c(=O)c1 (racemic) | – | – | – | – | – | – | – | inactive | 42 µM | 4.38
5 | Nc1ccccc1-c1ccn([C@H]2CCCC[C@@H]2O)c(=O)c1 (racemic) | – | – | – | – | – | – | – | inactive | – | 3.86
6 | O=C(O)c1ccc(COc2ccccc2-c2ccn([C@H]3CCCC[C@@H]3O)c(=O)c2)cc1 (racemic) | – | -1.24 | 0.92 | – | – | – | – | – | – | 3.88
7 | O=c1cc(-c2ccccc2NCc2ccc(-c3ccccc3)cc2)ccn1[C@H]1CCCC[C@@H]1O (racemic) | – | – | – | – | – | – | – | inactive | 69 µM | 4.16
8 | O=c1cc(-c2ccccc2NCc2ccc(-c3ccncc3)cc2)ccn1[C@H]1CCCC[C@@H]1O (racemic) | – | – | – | – | – | – | – | inactive | 9.3 µM | 5.03
9 | O=c1cc(-c2ccccc2NCc2ccc(Br)cc2)ccn1[C@H]1CCCC[C@@H]1O (racemic) | – | – | – | – | – | – | – | inactive | 45 µM | 4.35
10 | O=c1cc(-c2ccccc2O)ccn1[C@H]1CCCC[C@@H]1O (racemic) | – | – | – | – | – | – | – | inactive | 79 µM | 4.1
11 | O=c1cc(-c2ccccc2OCc2ccc(-c3cnn(CC4CCCCC4)c3)cc2)ccn1[C@H]1CCCC[C@@H]1O (racemic) | – | – | – | – | – | – | – | inactive | 30 µM | 4.52
12 | O=c1cc(-c2ccccc2OCc2ccc(-c3cnn(Cc4ccccc4)c3)cc2)ccn1[C@H]1CCCC[C@@H]1O (racemic) | – | – | – | – | – | – | – | inactive | 21 µM | 4.68
13 | O=c1cc(-c2ccccc2OCc2ccc(Br)cc2)ccn1[C@H]1CCCC[C@@H]1O (racemic) | – | – | – | – | – | – | – | inactive | 58 µM | 4.24
14 | O=c1cc(-c2ccccc2OCc2ccc(Br)cc2F)ccn1[C@H]1CCCC[C@@H]1O (racemic) | – | – | – | – | – | – | – | inactive | 18 µM | 4.75
15 | O=c1cc(-c2ccccc2OCc2ccc(Oc3ccccc3)cc2)ccn1[C@H]1CCCC[C@@H]1O (racemic) | – | – | – | – | – | – | – | inactive | 19 µM | 4.71
16 | O=c1cc(-c2ccccc2OCc2ccccc2C(F)(F)F)ccn1[C@H]1CCCC[C@@H]1O (racemic) | – | – | – | – | – | – | – | inactive | 33 µM | 4.48
